Test results published in ChEMBL document CHEMBL3616427, “Design, synthesis, and biological evaluation of amide imidazole derivatives as novel metabolic enzyme CYP26A1 inhibitors” (Bioorg Med Chem, 2015).

What was measured:
Cytochrome P450 26A1 [1] = target: T1, Cytochrome P450 26A1 (Homo sapiens, UniProt O43174); test: Inhibition of CYP26A1 (unknown origin)
T1 sequence (O43174 whole entry): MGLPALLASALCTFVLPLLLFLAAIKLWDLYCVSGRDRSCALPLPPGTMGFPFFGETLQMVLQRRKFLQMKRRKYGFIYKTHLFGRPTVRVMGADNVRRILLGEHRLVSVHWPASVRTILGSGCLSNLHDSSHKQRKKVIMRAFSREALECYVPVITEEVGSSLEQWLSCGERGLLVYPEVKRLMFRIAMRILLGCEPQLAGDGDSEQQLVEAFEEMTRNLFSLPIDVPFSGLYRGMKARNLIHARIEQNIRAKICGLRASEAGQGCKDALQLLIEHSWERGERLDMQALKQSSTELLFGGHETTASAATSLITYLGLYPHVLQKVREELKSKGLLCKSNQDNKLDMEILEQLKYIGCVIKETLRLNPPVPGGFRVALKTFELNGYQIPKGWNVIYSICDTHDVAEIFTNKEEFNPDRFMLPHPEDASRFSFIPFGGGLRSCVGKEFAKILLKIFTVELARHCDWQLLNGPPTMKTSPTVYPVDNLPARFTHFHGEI

HL-60 [2] = test: Induction of cell differentiation in human HL60 cells at 10 uM incubated for 72 hrs in presence of 0.1 uM ATRA by NBT dye based assay; type: functional
Cytochrome P450 26A1 [3] = target: T1, Cytochrome P450 26A1; test: Inhibition of CYP26A1 in ATRA-induced human HL60 cell microsomes incubated for 30 mins in dark condition with NADPH and ATRA by HPLC method; type: cell-based, HL-60
HL-60 [4] = test: Growth inhibition of human HL60 cells at 10 uM incubated for 48 hrs in presence of 0.1 uM ATRA by MTT assay; type: functional
How it was run: (§1)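 HL-60 cells plated at 1–104 cells/well (so in the source) and held 24 h at 37 °C, then exposed 48 h to inhibitor at 10 µM and/or ATRA at 0.1 µM. MTT (2 mg/mL) was added for 4 h at 37 °C, the supernatant was discarded, formazan was dissolved in DMSO and absorbance read at 570 nm. Percent growth inhibition reported.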

HL-60 [5] = test: Induction of cell differentiation in human HL60 cells at 10 uM incubated for 72 hrs by NBT dye based assay; type: functional
HL-60 [6] = test: Growth inhibition of human HL60 cells at 10 uM incubated for 48 hrs by MTT assay; type: functional; settings: HL-60, 48 h, read-out: GI; how it was run: as §1
Cytochrome P450 26A1 [7] = target: T1, Cytochrome P450 26A1; test: Inhibition of CYP26A1-mediated ATRA metabolism in human HL60 cells assessed as ATRA level at 5 uM incubated for 96 hrs by HPLC method (reference value: 1.21 uM); type: cell-based; settings: hl-60, 96 h
Cytochrome P450 26A1 [8] = target: T1, Cytochrome P450 26A1; test: Inhibition of CYP26A1-mediated ATRA metabolism in human HL60 cells assessed as ATRA level at 5 uM incubated for 24 hrs by HPLC method (reference value: 7.19 uM); type: cell-based; settings: hl-60, 24 h
Cytochrome P450 26A1 [9] = target: T1, Cytochrome P450 26A1; test: Inhibition of CYP26A1-mediated ATRA metabolism in human HL60 cells assessed as ATRA level at 5 uM incubated for 48 hrs by HPLC method (reference value: 4.95 uM); type: cell-based; settings: hl-60, 48 h
Cytochrome P450 26A1 [10] = target: T1, Cytochrome P450 26A1; test: Inhibition of CYP26A1-mediated ATRA metabolism in human HL60 cells assessed as ATRA level at 5 uM incubated for 72 hrs by HPLC method (reference value: 3.6 uM); type: cell-based; settings: hl-60, 72 h
Cytochrome P450 2D6 = Cytochrome P450 2D6 (Homo sapiens, UniProt P10635); test: Inhibition of CYP2D6 (unknown origin) incubated for 45 mins using NADPH and ATRA by HPLC assay; type: ADME
Chain of Cytochrome P450 2D6 (P10635 whole entry): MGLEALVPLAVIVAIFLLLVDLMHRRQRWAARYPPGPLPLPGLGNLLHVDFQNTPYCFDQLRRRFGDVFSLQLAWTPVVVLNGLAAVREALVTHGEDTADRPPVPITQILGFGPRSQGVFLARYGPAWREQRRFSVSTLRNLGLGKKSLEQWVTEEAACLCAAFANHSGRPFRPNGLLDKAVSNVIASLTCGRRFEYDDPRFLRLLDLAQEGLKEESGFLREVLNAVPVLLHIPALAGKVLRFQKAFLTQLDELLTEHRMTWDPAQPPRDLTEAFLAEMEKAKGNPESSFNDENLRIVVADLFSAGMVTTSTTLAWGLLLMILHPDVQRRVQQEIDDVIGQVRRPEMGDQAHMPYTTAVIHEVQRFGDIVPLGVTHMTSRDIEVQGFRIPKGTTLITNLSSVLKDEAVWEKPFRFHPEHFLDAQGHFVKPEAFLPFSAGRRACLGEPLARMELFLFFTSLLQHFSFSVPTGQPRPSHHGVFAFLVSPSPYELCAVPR

Cytochrome P450 3A4 = Cytochrome P450 3A4 (Homo sapiens, UniProt P08684); test: Inhibition of CYP3A4 (unknown origin) incubated for 45 mins using NADPH by fluorescence assay; type: ADME
Chain of Cytochrome P450 3A4 (P08684 whole entry): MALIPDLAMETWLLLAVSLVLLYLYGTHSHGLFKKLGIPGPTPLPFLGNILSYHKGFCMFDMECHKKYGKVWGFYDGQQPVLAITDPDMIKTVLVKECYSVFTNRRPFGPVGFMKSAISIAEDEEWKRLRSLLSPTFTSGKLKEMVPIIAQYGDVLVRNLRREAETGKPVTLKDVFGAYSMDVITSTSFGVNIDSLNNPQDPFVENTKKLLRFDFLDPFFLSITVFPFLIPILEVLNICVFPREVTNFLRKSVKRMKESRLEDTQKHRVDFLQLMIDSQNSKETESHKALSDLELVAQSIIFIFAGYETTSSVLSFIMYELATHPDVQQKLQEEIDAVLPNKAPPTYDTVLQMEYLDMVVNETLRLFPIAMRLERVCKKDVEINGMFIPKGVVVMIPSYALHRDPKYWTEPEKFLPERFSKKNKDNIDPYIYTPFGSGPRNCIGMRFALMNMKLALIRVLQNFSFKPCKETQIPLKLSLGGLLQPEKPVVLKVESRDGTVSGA

[11] = Selectivity index, ratio of IC50 for CYP3A4 (unknown origin) to IC50 for CYP26A1 in ATRA-induced human HL60 cell microsomes; design: species or system HL-60
[12] = Selectivity index, ratio of IC50 for CYP2D6 (unknown origin) to IC50 for CYP26A1 in ATRA-induced human HL60 cell microsomes; design: species or system HL-60
HL-60 [13] = test: Growth inhibition of human HL60 cells at 0.1 uM incubated for 48 hrs by MTT assay; type: functional; settings: HL-60, 48 h, read-out: GI; how it was run: as §1
HL-60 [14] = test: Induction of cell differentiation in human HL60 cells at 0.1 uM incubated for 72 hrs by NBT dye based assay; type: functional

Row | IC50 (Cytochrome P450 26A1 [3]) [µM] | Structure (SMILES) | Activity (HL-60 [2]) [%] | growth inhibition (GI) (HL-60 [4]) [%] | Activity (HL-60 [5]) [%] | inhibition of growth at 10 µM (HL-60 [6]) [%] | also measured
1 |  | CCC(CC)[C@H](c1ccc(Nc2nc3ccccc3s2)cc1)n1cncn1 |  |  |  |  | IC50 (Cytochrome P450 26A1 [1]): 0.004 µM
2 | 0.37 | COC(=O)C(Cn1ccnc1)NC(=O)c1ccc(-c2ccccc2)cc1 (stereo not drawn) | 47.69 | 51.38 | 0 | 9.64 | 
3 | 0.65 | CCOC(=O)C(Cn1ccnc1)NC(=O)c1ccc(-c2ccccc2)cc1 (stereo not drawn) | 45.64 | 48.19 | 0 | 7.61 | 
4 | 0.79 | CCCOC(=O)C(Cn1ccnc1)NC(=O)c1ccc(-c2ccccc2)cc1 (stereo not drawn) | 44.78 | 42.92 | 0 | 5.04 | 
5 | 0.54 | CC(C)OC(=O)C(Cn1ccnc1)NC(=O)c1ccc(-c2ccccc2)cc1 (stereo not drawn) | 53.91 | 54.58 | 0 | 6.58 | 
6 | 0.97 | CC(C)COC(=O)C(Cn1ccnc1)NC(=O)c1ccc(-c2ccccc2)cc1 (stereo not drawn) | 39.87 | 46.55 | 0 | 8.99 | 
7 | 0.22 | COC(=O)C(Cn1ccnc1)NC(=O)c1c(C)nn(-c2ccccc2)c1Cl (stereo not drawn) | 50.51 | 55.36 | 0 | 10.9 | Activity (Cytochrome P450 26A1 [7]): 3.51 µM; Activity (Cytochrome P450 26A1 [8]): 9.3 µM; Activity (Cytochrome P450 26A1 [9]): 7.45 µM; Activity (Cytochrome P450 26A1 [10]): 5.67 µM; IC50 (Cytochrome P450 2D6): 5.56 µM; IC50 (Cytochrome P450 3A4): 1.17 µM
8 | 0.6 | CCOC(=O)C(Cn1ccnc1)NC(=O)c1c(C)nn(-c2ccccc2)c1Cl (stereo not drawn) | 46.44 | 52.17 | 0 | 7.25 | 
9 | 0.62 | CCCOC(=O)C(Cn1ccnc1)NC(=O)c1c(C)nn(-c2ccccc2)c1Cl (stereo not drawn) | 43.83 | 45.58 | 0 | 6.59 | 
10 | 0.46 | Cc1nn(-c2ccccc2)c(Cl)c1C(=O)NC(Cn1ccnc1)C(=O)OC(C)C (stereo not drawn) | 51.85 | 44.79 | 0 | 4.98 | Activity (Cytochrome P450 26A1 [7]): 4.41 µM; Activity (Cytochrome P450 26A1 [8]): 9.22 µM; Activity (Cytochrome P450 26A1 [9]): 7.87 µM; Activity (Cytochrome P450 26A1 [10]): 6.06 µM; IC50 (Cytochrome P450 2D6): 9.64 µM; IC50 (Cytochrome P450 3A4): 4.92 µM; Ratio IC50 [11]: 11; Ratio IC50 [12]: 21
11 | 1.02 | Cc1nn(-c2ccccc2)c(Cl)c1C(=O)NC(Cn1ccnc1)C(=O)OCC(C)C (stereo not drawn) | 40.79 | 43.54 | 0 | 8.24 | 
12 | 0.41 | COC(=O)C(Cn1ccnc1)NC(=O)c1nc2ccccc2s1 (stereo not drawn) | 49.11 | 50.36 | 0 | 8.64 | 
13 | 0.74 | CCOC(=O)C(Cn1ccnc1)NC(=O)c1nc2ccccc2s1 (stereo not drawn) | 48.31 | 45.4 | 0 | 6.66 | 
14 | 0.84 | CCCOC(=O)C(Cn1ccnc1)NC(=O)c1nc2ccccc2s1 (stereo not drawn) | 42.62 | 47.83 | 0 | 7.64 | 
15 | 0.63 | CC(C)OC(=O)C(Cn1ccnc1)NC(=O)c1nc2ccccc2s1 (stereo not drawn) | 50.85 | 46.36 | 0 | 5.04 | 
16 | 1.11 | CC(C)COC(=O)C(Cn1ccnc1)NC(=O)c1nc2ccccc2s1 (stereo not drawn) | 38.62 | 43.33 | 0 | 9.49 | 
17 |  | CC(C(c1ccc(Nc2nc3ccccc3s2)cc1)n1cncn1)N(C)C (stereo not drawn) |  |  |  |  | IC50 (Cytochrome P450 26A1 [1]): 0.01 µM
18 |  | Clc1cccc(C(c2ccc3[nH]cnc3c2)n2ccnc2)c1 (stereo not drawn) [LIAROZOLE] | 45.55 | 48.37 | 0 | 16.4 | IC50 (Cytochrome P450 2D6): 4.76 µM
19 |  | CC1=C(/C=C/C(C)=C/C=C/C(C)=C/C(=O)O)C(C)(C)CCC1 [TRETINOIN] |  |  |  |  | inhibition of growth at 0.1 µM (HL-60 [13]): 21.8%; Activity (HL-60 [14]): 28.04%
